Where two headings read alike, the source gives them in different places.
Legend:
[1] = biological target: T1, hPPARγ (Homo sapiens, UniProt P37231); experiment: PPAR luciferase reporter gene transactivation in HEK-293 cells; assay type: cell-based; settings: for hPPARγ Maximal Fold Activation / EC50: HEK-293, 18 h, N.D. = not detected up to 100 μM; for hPPARγ Maximal Fold Activation: fold induction vs DMSO; for concentration to reach saturation response (maximal activation): hPPARγ luciferase reporter, HEK-293; for EC50: read-out: hPPARγ EC50
T1 sequence (P37231 1-477 isoform P37231-2): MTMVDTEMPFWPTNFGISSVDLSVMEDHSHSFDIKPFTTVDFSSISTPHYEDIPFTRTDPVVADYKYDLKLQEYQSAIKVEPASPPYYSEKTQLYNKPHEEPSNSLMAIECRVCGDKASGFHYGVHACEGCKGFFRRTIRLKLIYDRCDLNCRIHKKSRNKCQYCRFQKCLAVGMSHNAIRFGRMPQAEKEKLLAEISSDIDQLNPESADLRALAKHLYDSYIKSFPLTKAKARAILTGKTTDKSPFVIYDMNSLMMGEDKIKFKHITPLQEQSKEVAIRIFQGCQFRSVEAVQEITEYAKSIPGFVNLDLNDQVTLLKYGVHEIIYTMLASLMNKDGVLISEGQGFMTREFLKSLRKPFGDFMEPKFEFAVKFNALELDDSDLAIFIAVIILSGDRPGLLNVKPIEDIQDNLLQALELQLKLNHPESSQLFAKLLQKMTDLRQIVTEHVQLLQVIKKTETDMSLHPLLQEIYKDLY

[2] = tested on: 3T3-L1 preadipocytes; experiment: 3T3-L1 adipocyte differentiation; assay type: cell-based, rodent; settings: 10 μM compound, 7 to 8 days
In short: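 Mouse 3T3-L1 preadipocytes grown in DMEM with 10% calf serum to confluence (day −2), held 2 more days, then switched at day 0 to DMEM with 10% FCS, 1 μg/ml insulin and test compound (DMSO ≤0.1% final). Medium renewed every 2 days to day 7–8. Cells formalin-fixed 1 h, Oil Red O-stained 10 min, photographed; bound dye eluted in isopropanol, read at 550 nm.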

[3] = biological target: T2, Mouse PPARγ (Mus musculus, UniProt P37238); experiment: PPAR luciferase reporter gene transactivation in HEK-293 cells; assay type: cell-based; settings: for Mouse PPARγ Maximal Fold Activation: fold induction vs DMSO
T2 sequence (P37238 1-505): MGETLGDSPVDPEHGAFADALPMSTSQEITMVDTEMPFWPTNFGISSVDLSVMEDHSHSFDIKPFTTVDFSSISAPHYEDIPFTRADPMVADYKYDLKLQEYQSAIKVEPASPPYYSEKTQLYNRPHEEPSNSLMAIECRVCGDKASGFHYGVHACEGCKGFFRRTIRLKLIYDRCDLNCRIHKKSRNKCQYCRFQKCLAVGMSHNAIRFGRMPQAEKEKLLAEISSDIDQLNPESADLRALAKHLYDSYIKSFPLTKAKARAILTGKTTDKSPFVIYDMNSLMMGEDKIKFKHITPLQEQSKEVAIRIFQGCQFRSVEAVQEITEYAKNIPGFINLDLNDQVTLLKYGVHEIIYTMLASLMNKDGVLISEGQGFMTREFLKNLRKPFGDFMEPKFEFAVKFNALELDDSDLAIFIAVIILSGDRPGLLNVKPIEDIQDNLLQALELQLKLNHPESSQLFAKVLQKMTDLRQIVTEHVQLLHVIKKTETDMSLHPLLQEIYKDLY

[4] = biological target: T3, hPPARγ LBD (Homo sapiens, UniProt P37231); experiment: LanthaScreen TR-FRET PPARγ competitive ligand binding assay; settings: for Ki: hPPARγ LBD, displacement of Fluormone Pan-PPAR Green, Cheng-Prusoff
T3 sequence (P37231 238-503 limits assumed): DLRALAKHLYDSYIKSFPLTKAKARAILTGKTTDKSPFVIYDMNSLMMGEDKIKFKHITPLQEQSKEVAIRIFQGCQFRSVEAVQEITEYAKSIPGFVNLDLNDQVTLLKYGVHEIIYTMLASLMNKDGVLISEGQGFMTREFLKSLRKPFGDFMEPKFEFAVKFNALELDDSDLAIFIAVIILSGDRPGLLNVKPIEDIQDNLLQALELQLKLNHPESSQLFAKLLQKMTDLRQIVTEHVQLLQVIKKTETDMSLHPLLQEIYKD

[5] = biological target: T4, hPPARα (Homo sapiens, UniProt Q07869); experiment: PPAR luciferase reporter gene transactivation in HEK-293 cells; assay type: cell-based; settings: HEK-293, 18 h, fold induction vs DMSO; N.D. = not detected up to 100 μM
T4 sequence (Q07869 1-468): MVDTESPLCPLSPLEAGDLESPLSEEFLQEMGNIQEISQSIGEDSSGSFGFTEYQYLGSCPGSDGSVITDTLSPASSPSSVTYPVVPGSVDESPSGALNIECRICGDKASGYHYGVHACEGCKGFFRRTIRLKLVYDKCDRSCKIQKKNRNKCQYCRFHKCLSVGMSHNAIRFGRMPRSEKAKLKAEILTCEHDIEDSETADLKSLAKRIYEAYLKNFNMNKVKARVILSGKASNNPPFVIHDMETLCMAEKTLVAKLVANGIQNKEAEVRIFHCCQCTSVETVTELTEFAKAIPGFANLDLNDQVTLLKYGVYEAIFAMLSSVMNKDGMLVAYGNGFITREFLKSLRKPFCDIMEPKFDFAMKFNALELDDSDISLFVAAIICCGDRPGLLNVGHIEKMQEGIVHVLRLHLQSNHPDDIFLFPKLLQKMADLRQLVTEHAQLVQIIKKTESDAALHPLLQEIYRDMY

[6] = biological target: T3, hPPARγ LBD; experiment: LanthaScreen TR-FRET PPARγ coactivator; assay type: biochemical; settings: 1 h incubation, 520 nm/495 nm ratio
[7] = tested on: type 2 diabetic Goto-Kakizaki rats; settings: ref Sohn et al., 2007; cited from earlier work
[8] = tested on: 3T3-L1 cells and C3H10T1/2 cells; settings: ref Choi et al., 2009; cited from earlier work
[9] = HEK-293, 18 h, N.D. = not detected up to 100 μM
[10] = read-out: Mouse PPARγ EC50, HEK-293, 18 h, N.D. = not detected up to 100 μM

hPPARγ Maximal Fold Activation [1] | concentration to reach saturation response (maximal activation) [1] | EC50 [1] [nM] | Mouse PPARγ Maximal Fold Activation [3, 9] | EC50 [3, 10] [nM] | Ki [4] [nM] | SMILES | adipogenic activity (differentiation to adipocytes, Oil Red O) [2] | other results
3.58 | approximately 1 μM | 620 | 2.93 | 930 | 240 | C=CCc1cc(OC)c(O)c(-c2cc(CC=C)cc(OC)c2O)c1 [Compound 1, dieugenol] | induced 3T3-L1 preadipocyte differentiation | –
– | – | – | – | – | – | CC(C)(Sc1ccc(CCN(CCCCC2CCCCC2)C(=O)NC2CCCCC2)cc1)C(=O)O [GW7647] | – | hPPARα Maximal Fold Activation [5]: 3.09
3.34 | approximately 1 μM | 330 | 2.98 | 380 | 320 | CCCc1cc(OC)c(O)c(-c2cc(CCC)cc(OC)c2O)c1 [Compound 2, tetrahydrodieugenol] | induced 3T3-L1 preadipocyte differentiation | –
– | – | – | – | – | – | C=CCc1ccc(O)c(OC)c1 [Compound 4, eugenol, reference compound] | no adipogenic activity | TRAP220/DRIP-2 coactivator peptide recruitment to the PPARγ LBD [6]: not active; binding to the hPPARγ LBD ([4]; test concentrations up to 100 μM): did not bind to the receptor at all
– | – | – | – | – | – | C=CCc1ccc(O)c(-c2cc(CC=C)ccc2O)c1 [Compound 3, magnolol] | induced 3T3-L1 preadipocyte differentiation | EC50 [3]: 1140 nM; fasting blood glucose [7]: decreased; plasma insulin levels [7]: decreased; adipocyte differentiation [8]: enhances adipocyte differentiation

Source: publication PMC3523390 (Molecular pharmacology, 2010)
